Data published in ChEMBL document CHEMBL1121637, “Tumor inhibitory triazenes. 2. Variation of antitumor activity within an homologous series” (J Med Chem, 1980).

How the values were obtained:
[1] = Solubility in sorensen's phosphate buffer at pH 7.4 and 25 degrees Centigrade.
Mus musculus [2] = species: Mus musculus; test: Minimum dose that causes 50% increase in life span in TLX/5 lymphoma bearing animal; assay type: functional
Summary of the method: (§1)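 Female CBA/LAC mice with subcutaneously transplanted TLX/5 lymphoma. Drug given i.p. in saline (about pH 7.5) once daily for 5 consecutive days, starting 3 days after transplant. Doses ran 12.5–400 mg/kg, with lower doses made by serial dilution. Five mice per dose; survival time compared with 10 untreated controls. ILS ≥20% counted significant. Minimum dose for 50% ILS expressed in mol/kg.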

Mus musculus [3] = test: Percent increase in life span of TLX/5 lymphoma bearing mice at dose of 100 mg/kg; assay type: functional; summary of the method: as §1
Mus musculus [4] = test: Percent increase in life span of TLX/5 lymphoma bearing mice at dose of 12.5 mg/kg; assay type: functional; summary of the method: as §1
Mus musculus [5] = test: Percent increase in life span of TLX/5 lymphoma bearing mice at dose of 200 mg/kg; assay type: functional; summary of the method: as §1
Mus musculus [6] = test: Percent increase in life span of TLX/5 lymphoma bearing mice at dose of 25 mg/kg; assay type: functional
Mus musculus [7] = test: Percent increase in life span of TLX/5 lymphoma bearing mice at dose of 50 mg/kg; assay type: functional; summary of the method: as §1
[8] = Partition coefficient was determined in octanol-saturated sorenson's pH 7.4 phosphate buffer and buffer-saturated octanol.; assay type: physicochemical; settings: octanol/Sorensen's phosphate buffer
Summary of the method: (§2)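 Compound shaken 1 h at room temperature in 0.1 M Sorenson's phosphate buffer pre-saturated with octanol, filtered. A known volume was then shaken 1 h with a known volume of buffer-saturated octanol. Aqueous phase and initial filtrate diluted in ethanol, filtered, absorbance read at λmax. P = (aqueous vol × absorbance drop)/(final aqueous absorbance × octanol vol). Mean of at least two determinations.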

Mus musculus [9] = test: Percent increase in life span of TLX/5 lymphoma bearing mice at dose of 400 mg/kg; assay type: functional; summary of the method: as §1
Mus musculus [10] = test: Percent increase in life span of TLX/5 lymphoma bearing mice at dose of 100 mg/kg when 10 % acetone/Oil is given as vehicle; assay type: functional
Mus musculus [11] = test: Percent increase in life span of TLX/5 lymphoma bearing mice at dose of 12.5 mg/kg when 10 % acetone/Oil is given as vehicle; assay type: functional
Mus musculus [12] = test: Percent increase in life span of TLX/5 lymphoma bearing mice at dose of 200 mg/kg when 10 % acetone/Oil is given as vehicle; assay type: functional
Mus musculus [13] = test: Percent increase in life span of TLX/5 lymphoma bearing mice at dose of 25 mg/kg when 10 % acetone/Oil is given as vehicle; assay type: functional
Mus musculus [14] = test: Percent increase in life span of TLX/5 lymphoma bearing mice at dose of 400 mg/kg when 10 % acetone/Oil is given as vehicle; assay type: functional
Mus musculus [15] = test: Percent increase in life span of TLX/5 lymphoma bearing mice at dose of 50 mg/kg when 10 % acetone/Oil is given as vehicle; assay type: functional
[16] = Partition coefficient between octanol-saturated sorenson's pH 7.4 phosphate buffer and buffer-saturated octanol.; assay type: physicochemical; settings: octanol/Sorensen's phosphate buffer; summary of the method: as §2
Mus musculus [17] = species: Mus musculus; test: Minimum dose that causes 50% increase in life span in TLX/5 lymphoma bearing mice; assay type: functional; summary of the method: as §1
Mus musculus [18] = test: Percent increase in life span of TLX/5 lymphoma bearing mice at dose of 100 mg/kg 200 mg/kg; assay type: functional; summary of the method: as §1

In the case of `CCC(C)CN(C)/N=N/c1ccc(C(=O)O)cc1` (centres undefined), the Solubility [1] is reported as 0.0162 M l-1, the Dose (Mus musculus [2]) is reported as 0.0002 mol/kg and the ILS at 100 mg/kg (Mus musculus [3]) is reported as 62%. The ILS at 12.5 mg/kg (Mus musculus [4]) was 7%, the ILS at 200 mg/kg (Mus musculus [5]) was 60% and the ILS at 25 mg/kg (Mus musculus [6]) was 11%. For the same molecule, the ILS at 50 mg/kg (Mus musculus [7]) was 52%, the logD [8] was 1.33 and the ILS at 400 mg/kg (Mus musculus [9]) was 57%.
With `CCCCCCCCCCCCN(C)/N=N/c1ccc(C(=O)O)cc1` the Solubility [1] was 4.13e-6 M l-1.
With `CN(Cc1ccccc1)/N=N/c1ccc(C(=O)O)cc1` the ILS at 100 mg/kg (Mus musculus [3]) was 49%, the ILS at 12.5 mg/kg (Mus musculus [4]) was 6% and the ILS at 200 mg/kg (Mus musculus [5]) was -59%. For the same molecule, the ILS at 25 mg/kg (Mus musculus [6]) was 6%, the ILS at 50 mg/kg (Mus musculus [7]) was 7% and the ILS at 400 mg/kg (Mus musculus [9]) was -61%.
With `CCCCN(C)/N=N/c1ccc(C(=O)O)cc1` the Solubility [1] was 0.0155 M l-1, the Dose (Mus musculus [2]) was 5.3e-05 mol/kg and the ILS at 100 mg/kg (Mus musculus [3]) was 47%. The ILS at 12.5 mg/kg (Mus musculus [4]) was 69%, the ILS at 200 mg/kg (Mus musculus [5]) was 20% and the ILS at 25 mg/kg (Mus musculus [6]) was 82%. It also gave an ILS at 50 mg/kg (Mus musculus [7]) of 86%, a logD [8] of 0.97 and an ILS at 400 mg/kg (Mus musculus [9]) of -31%.
Molecule `CN(C)/N=N/c1ccc(C(=O)O)cc1` has a Dose (Mus musculus [2]) of 6.2e-05 mol/kg, an ILS at 100 mg/kg (Mus musculus [10]) of 49% and an ILS at 100 mg/kg (Mus musculus [3]) of 34%. It also gave an ILS at 12.5 mg/kg (Mus musculus [4]) of 40%, an ILS at 12.5 mg/kg (Mus musculus [11]) of 19% and an ILS at 200 mg/kg (Mus musculus [12]) of -4%. For the same molecule, the ILS at 200 mg/kg (Mus musculus [5]) was 0%, the ILS at 25 mg/kg (Mus musculus [6]) was 72% and the ILS at 25 mg/kg (Mus musculus [13]) was 51%. The ILS at 400 mg/kg (Mus musculus [14]) was -36%, the ILS at 50 mg/kg (Mus musculus [15]) was 70% and the ILS at 50 mg/kg (Mus musculus [7]) was 83%. For the same molecule, the logD [8] was -0.44 and the ILS at 400 mg/kg (Mus musculus [9]) was -34%.
For `C#CCN(C)/N=N/c1ccc(C(=O)O)cc1`, the Dose (Mus musculus [2]) was 0.00015 mol/kg, the ILS at 100 mg/kg (Mus musculus [3]) was 70% and the ILS at 12.5 mg/kg (Mus musculus [4]) was 0%. It also gave an ILS at 200 mg/kg (Mus musculus [5]) of 40%, an ILS at 25 mg/kg (Mus musculus [6]) of 36% and an ILS at 50 mg/kg (Mus musculus [7]) of 76%. It also gave a logD [8] of 0 and an ILS at 400 mg/kg (Mus musculus [9]) of -18%.
`C=CCN(C)/N=N/c1ccc(C(=O)O)cc1` showed a Dose (Mus musculus [2]) of 0.00017 mol/kg, an ILS at 100 mg/kg (Mus musculus [3]) of 76% and an ILS at 12.5 mg/kg (Mus musculus [4]) of 1%. It also gave an ILS at 200 mg/kg (Mus musculus [5]) of 56%, an ILS at 25 mg/kg (Mus musculus [6]) of 11% and an ILS at 50 mg/kg (Mus musculus [7]) of 96%. For the same molecule, the logD [8] was 0.32 and the ILS at 400 mg/kg (Mus musculus [9]) was -25%.
`CCCCCCN(C)/N=N/c1ccc(C(=O)O)cc1` gave a Solubility [1] of 0.00298 M l-1, a Dose (Mus musculus [2]) of 3e-05 mol/kg and an ILS at 100 mg/kg (Mus musculus [3]) of 73%. The ILS at 12.5 mg/kg (Mus musculus [4]) was 0%, the ILS at 200 mg/kg (Mus musculus [5]) was -8% and the ILS at 25 mg/kg (Mus musculus [6]) was 0%. It also gave an ILS at 50 mg/kg (Mus musculus [7]) of 18%, a logD [8] of 1.95 and an ILS at 400 mg/kg (Mus musculus [9]) of -53%.
`CCCCCCCCN(C)/N=N/c1ccc(C(=O)O)cc1` gave a Solubility [1] of 0.000171 M l-1 and a logD [8] of 2.77.
Molecule `CCCCCCCN(C)/N=N/c1ccc(C(=O)O)cc1` has a Solubility [1] of 0.00041 M l-1, an ILS at 100 mg/kg (Mus musculus [3]) of 9% and an ILS at 12.5 mg/kg (Mus musculus [4]) of 3%. It also gave an ILS at 200 mg/kg (Mus musculus [5]) of -19%, an ILS at 25 mg/kg (Mus musculus [6]) of 1% and an ILS at 50 mg/kg (Mus musculus [7]) of 5%. The logD [8] was 2.58 and the ILS at 400 mg/kg (Mus musculus [9]) was -48%.
`CCN(C)/N=N/c1ccc(C(=O)O)cc1` showed a logD [16] of 0.04, a Dose (Mus musculus [17]) of 7e-05 mol/kg and an ILS at 100 mg/kg (Mus musculus [3]) of 67%. For the same molecule, the ILS at 200 mg/kg (Mus musculus [18]) was 27%, the ILS at 12.5 mg/kg (Mus musculus [4]) was 44% and the ILS at 25 mg/kg (Mus musculus [6]) was 79%. It also gave an ILS at 50 mg/kg (Mus musculus [7]) of 79% and an ILS at 400 mg/kg (Mus musculus [9]) of -21%.
Work on `CCCCCN(C)/N=N/c1ccc(C(=O)O)cc1` yielded a Solubility [1] of 0.00428 M l-1, a Dose (Mus musculus [2]) of 7.1e-05 mol/kg and an ILS at 100 mg/kg (Mus musculus [3]) of 61%. It also gave an ILS at 12.5 mg/kg (Mus musculus [4]) of 10%, an ILS at 200 mg/kg (Mus musculus [5]) of -61% and an ILS at 25 mg/kg (Mus musculus [6]) of 108%. It also gave an ILS at 50 mg/kg (Mus musculus [7]) of 75%, a logD [8] of 1.49 and an ILS at 400 mg/kg (Mus musculus [9]) of -61%.
`CCCN(C)/N=N/c1ccc(C(=O)O)cc1` gave a Solubility [1] of 0.0368 M l-1, a Dose (Mus musculus [2]) of 9.4e-05 mol/kg and an ILS at 100 mg/kg (Mus musculus [3]) of 69%. The ILS at 12.5 mg/kg (Mus musculus [4]) was 13%, the ILS at 200 mg/kg (Mus musculus [5]) was 57% and the ILS at 25 mg/kg (Mus musculus [6]) was 69%. For the same molecule, the ILS at 50 mg/kg (Mus musculus [7]) was 69%, the logD [8] was 0.46 and the ILS at 400 mg/kg (Mus musculus [9]) was -3%.
`CC(C)N(C)/N=N/c1ccc(C(=O)O)cc1` gave a Dose (Mus musculus [2]) of 7e-05 mol/kg, an ILS at 100 mg/kg (Mus musculus [3]) of 60% and an ILS at 12.5 mg/kg (Mus musculus [4]) of 37%. The ILS at 200 mg/kg (Mus musculus [5]) was 45%, the ILS at 25 mg/kg (Mus musculus [6]) was 90% and the ILS at 50 mg/kg (Mus musculus [7]) was 64%. For the same molecule, the logD [8] was 0.34 and the ILS at 400 mg/kg (Mus musculus [9]) was 35%.
In the case of `CN(C)/N=N/c1[nH]cnc1C(N)=O` [DACARBAZINE], the ILS at 100 mg/kg (Mus musculus [3]) is reported as 55%, the ILS at 12.5 mg/kg (Mus musculus [4]) is reported as 55% and the ILS at 200 mg/kg (Mus musculus [5]) is reported as 61%. The ILS at 25 mg/kg (Mus musculus [6]) was 55%, the ILS at 50 mg/kg (Mus musculus [7]) was 59% and the ILS at 400 mg/kg (Mus musculus [9]) was -11%.
